Most compounds without a hit are left out; they make up all but 2.7% or so of the library.
CaV13 FRET inh: Primary screen for inhibitors of IQ motif and Ca2+-dependent inactivation inhibitor domain binding in CACNA1D, Förster resonance energy transfer in living cells, …; HEK cells, CFP/YFP FRET ICDI-IQ, plate reader, 10 min; percent FRET-ratio fall versus neutral wells; inhibition, % at 12.3 µM; hit rate 0.098% among 340,000; AID 743397;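 active means mean replicate inhibition of at least 30% and at least 1% of replicates passing that level; inconclusive means only one of the two criteria is met; inactive means neither criterion is met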;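 further: 0% = median of the neutral control wells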
S100A4 MyoIIA: inhibitors of S100A4-myosin IIA peptide binding, primary screen, biochemical, fluorescence polarization, TAMRA-MyoIIA peptide | Protein S100-A4 (Homo sapiens), P26447 | inhibition, % at 10.7 µM | hit rate 0.14% among 360,000 | AID 652163, 2013;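 active means mean inhibition of at least 70% across replicates, with every replicate also reaching that level; inconclusive means mean inhibition reaches 70% but some replicates fall short; inactive means mean inhibition below 70%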
Target sequence (P26447 whole entry, looked up): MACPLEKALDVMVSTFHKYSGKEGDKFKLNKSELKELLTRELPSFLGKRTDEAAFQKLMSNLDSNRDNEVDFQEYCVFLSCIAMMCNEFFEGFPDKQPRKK
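System – human S100A4 monomer protein, biochemical binding assay · Buffer or medium – Calcium-containing HEPES buffer, pH 7.2 · Timing – 5 min between mix addition and reading · Also added – TAMRA-labelled myosin IIA heavy-chain peptide probe, 5 nM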
MLL AF4-AF9 inh: inhibitors of AF4 peptide binding to AF9, primary screen, biochemical, AlphaScreen, biotin-AF4 peptide, FLAG-AF9, single point; Protein AF-9 (Homo sapiens), P42568; inhibition, % at 10 µM; hit rate 0.47% among 350,000; AID 651704, 2012;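 active means every replicate reaching a set inhibition limit, whatever the replicate mean, cut at about 25% in these data; inconclusive means mean inhibition reaches that limit but some replicates miss it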;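 further: 0% = plate neutral control median and 100% = total signal loss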
Target sequence (P42568 whole entry, looked up): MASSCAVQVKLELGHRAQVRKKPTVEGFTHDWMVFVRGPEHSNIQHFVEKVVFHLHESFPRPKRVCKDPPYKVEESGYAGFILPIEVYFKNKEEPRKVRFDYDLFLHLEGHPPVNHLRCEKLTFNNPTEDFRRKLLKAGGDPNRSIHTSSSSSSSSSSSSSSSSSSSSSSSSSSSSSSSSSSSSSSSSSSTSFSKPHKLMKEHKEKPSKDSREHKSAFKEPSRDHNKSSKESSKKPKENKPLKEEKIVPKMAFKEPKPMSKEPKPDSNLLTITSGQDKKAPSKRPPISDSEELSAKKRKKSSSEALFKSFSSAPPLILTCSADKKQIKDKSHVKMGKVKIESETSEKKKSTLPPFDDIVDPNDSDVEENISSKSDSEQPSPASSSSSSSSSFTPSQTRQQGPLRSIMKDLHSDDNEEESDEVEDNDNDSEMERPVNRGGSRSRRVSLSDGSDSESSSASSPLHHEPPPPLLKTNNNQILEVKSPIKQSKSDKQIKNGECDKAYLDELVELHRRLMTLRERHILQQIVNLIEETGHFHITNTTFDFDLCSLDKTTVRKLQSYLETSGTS
DENV2 CPE rescue: inhibitors of DENV2 cytopathic effect, primary screen, cell-based, plate reader, single concentration; DENV2-infected cells, cytopathic effect rescue; AID 651640, 2012; hit rate 1.7% among 350,000; CPE inhibition, % at 9.99 µM; in the data active means CPE inhibition above about 20%, passing the limit was not always enough; inconclusive means no clear call, values can overlap the other calls; tested in BHK-21 cells;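 further: 0% = median of neutral control wells and 100% = median of positive control wells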
SIRT5 inh: SIRT5 desuccinylase inhibitors, primary screen, biochemical, fluorescence imaging, single point, set 5; NAD-dependent protein deacylase sirtuin-5, mitochondrial (Homo sapiens), Q9NXA8; Purified SirT5, succinyl-peptide AMC, trypsin-coupled fluorescence; inhibition, % at 15 µM; hit rate 1.1% among 330,000; AID 652115, 2013; in the data active means inhibition above about 15%; inconclusive means no clear call, values can overlap the other calls
* marks the source's active call; other numbers are inactive results; ? = inconclusive; / = no result given.

SMILES	CaV13 FRET inh	S100A4 MyoIIA	MLL AF4-AF9 inh	DENV2 CPE rescue	SIRT5 inh
CC(C)[C@H](NC(=O)c1ccc(Cl)c(Cl)c1)C(=O)N1CCC[C@H]1C(=O)NCCc1ccccc1Cl	-2	-2	/	23*	0
CSc1ccccc1C(=O)N1CCCCC1	-2	-5	-1	4	20*
COc1cccc(CN2CC3(C2)CN(C(=O)C2CC2)[C@@H](CO)c2c3c3ccc(OC)cc3n2C)c1	/	/	26*	4	/
O=C(NCCc1ccccc1)C1c2ccccc2C(=O)N1Cc1cccs1 (configuration not stated)	-16	-2	/	9	34*
CNC[C@H]1Oc2ccc(NS(=O)(=O)c3ccc(Cl)cc3)cc2CC(=O)N([C@@H](C)CO)C[C@@H]1C	/	-5	-2	27*	-3
CN(CCO)c1ccc(C=NNc2ccc([N+](=O)[O-])cc2S(=O)(=O)Nc2ccccc2C(=O)O)cc1	-10	-11	?	-10	22*
CCCN1C[C@@H](C)[C@H](OC)CN(C)C(=O)c2ccc(NC(=O)Nc3cccc(F)c3)cc2OC[C@@H]1C	/	-1	6	-3	18*
Cc1noc(C)c1S(=O)(=O)Nc1ccc2c(c1)C(=O)N([C@@H](C)CO)C[C@@H](C)[C@@H](CN(C)Cc1ccc(Cl)c(Cl)c1)OCCCC[C@@H](C)O2	/	0	8	-6	17*
O=C(C[C@@H]1C=C[C@@H](NC(=O)c2cccc(F)c2)[C@@H](CO)O1)NCc1ccccc1	/	3	-2	16	-2
Cc1cccc(-c2ccc([C@H]3[C@H]4CN(S(=O)(=O)c5cccc(C)c5)CCCCN4[C@H]3CO)cc2)c1	/	-3	0	29*	13
C[C@H]1CN([C@@H](C)CO)C(=O)c2cccc(N(C)C)c2O[C@@H]1CN(C)C(=O)NC1CCCCC1	/	8	-2	-1	-6
CCCc1ccc(-c2cc(NC(=O)CSc3nnc(N)s3)n(-c3ccccc3)n2)cc1	-2	8	6	13	20*
CC1=NN(c2cccc(F)c2)C(=O)/C1=C/c1ccc(N(C)C)cc1	-2	-4	-19	1	-2
O=C(NCC(c1ccco1)N1CCc2ccccc21)c1c(F)cccc1F (configuration not stated)	-5	-5	0	63*	-1
CCOc1ccc(CCNC(=O)CS(=O)(=O)Cc2nc(-c3ccc(OC)cc3)oc2C)cc1	-7	3	-1	-1	-1
COc1ccc(S(=O)(=O)Nc2ccc3c(c2)C(=O)N([C@@H](C)CO)C[C@@H](C)[C@@H](CN(C)S(=O)(=O)c2ccc(Cl)cc2)OCCCC[C@H](C)O3)cc1	/	-2	-2	35*	21*
N#C[C@H]1[C@H](c2ccccc2C2=CCCCC2)[C@H](CO)N1C(=O)NC1CCCC1	/	-15	0	5	1
Cc1noc(C)c1NC(=O)Nc1cccc2c1O[C@@H](CN(C)S(=O)(=O)c1ccc(F)cc1)[C@@H](C)CN([C@@H](C)CO)C2=O	/	-2	-9	89*	5
C/C=C/c1ccc([C@H]2[C@@H](CO)N(C(=O)CC)C23CN(C(=O)c2ccccc2)C3)cc1	/	3	3	29*	0
CN(C)C(=O)C[C@H]1C=C[C@@H](NC(=O)C2CCOCC2)[C@@H](CO)O1	/	21	2	4	-3
COC(=O)c1ccc2nc(-c3cccc(Br)c3)c(Cc3ccccc3OC)n2c1	-5	-2	1	-4	-4
CCC(=O)N(C)C[C@H]1Oc2cc(C#CCOC)ccc2S(=O)(=O)N([C@@H](C)CO)C[C@@H]1C	/	1	1	?	1
O=[N+]([O-])c1ccccc1OCc1nc(-c2cccs2)no1	-2	-3	0	23*	0
C[C@H](CO)N1C[C@H](C)[C@@H](CN(C)C(=O)NC2CCCCC2)Oc2ccc(NC(=O)Nc3ccc4c(c3)OCO4)cc2C1=O	/	8	1	4	-5
CN(C)c1ccc(-n2cccc2/C=C/[N+](=O)[O-])cc1	-7	18	25*	?	2
SMILES	CaV13 FRET inh	S100A4 MyoIIA	MLL AF4-AF9 inh	DENV2 CPE rescue	SIRT5 inh
CC1CN(S(=O)(=O)c2ccc(CN3C(=O)c4cccnc4C3=O)s2)c2ccccc2O1 (configuration not stated)	-2	-2	2	-4	24*
COc1cccc(S(=O)(=O)Nc2ccc3c(c2)C(=O)N(C)C[C@@H](OC)[C@H](C)CN[C@H](C)CO3)c1	/	-17	-1	-1	-2
C[C@H](O)C#Cc1ccc([C@H]2[C@@H](CO)N3CCCCN(C(=O)Nc4ccccc4)C[C@@H]23)cc1	/	7	-4	23*	1
O=C(c1ccco1)N1CCN(Cc2nc(Cc3ccccc3)no2)CC1	-7	0	0	-2	-3
COc1ccc(C#Cc2ccc([C@@H]3[C@@H](CO)N4C(=O)CN(C(=O)c5cccnc5)C[C@H]34)cc2)cc1	/	-4	8	3	4
O=C(c1cccnc1)C1Cc2ccccc2C1=O (configuration not stated)	-19	-2	1	49*	0
C[C@@H]1CCCCO[C@@H](CN(C)Cc2ccc3c(c2)OCO3)[C@H](C)CN([C@H](C)CO)C(=O)c2cc(NC(=O)c3ccncc3)ccc2O1	/	3	1	6	2
Cc1noc(C)c1S(=O)(=O)Nc1ccc2c(c1)C(=O)N([C@@H](C)CO)C[C@@H](C)[C@@H](CN(C)C(=O)Nc1ccccc1)OCCCC[C@H](C)O2	/	-44	5	5	-8
NS(=O)(=O)c1ccc(CCNC(=O)C2CCCN2C(=O)c2cccs2)cc1 (configuration not stated)	-15	-8	-5	95*	-2
C[C@H](CO)N1C[C@H](C)[C@@H](CN(C)S(=O)(=O)c2cn(C)cn2)Oc2ccc(NC(=O)Cn3cnnn3)cc2CC1=O	/	5	1	-6	5
C[C@@H]1CN([C@H](C)CO)C(=O)c2cc(-c3ccc(F)cc3)cnc2O[C@H]1CN(C)CC1CCCC1	/	-47	-6	15	-1
Cc1ccc(S(=O)(=O)Nc2ccc3c(c2)C(=O)N([C@@H](C)CO)C[C@@H](C)[C@@H](CN(C)CC2CCCCC2)OCCCC[C@H](C)O3)cc1	/	2	-7	-1	17*

Screening results as filed in PubChem.
